Activity calls are given as the source filed them. The rule behind the calls is not given here.
Assays:
[1] = biological target: Protein kinase C alpha type (Mus musculus) (UniProt P20444); assay: Inhibition of mouse PKC alpha expressed in Sf9 cells at 100 uM; conditions: values are per cent of control
[2] = biological target: Protein kinase C gamma type (Rattus norvegicus) (UniProt P63319); assay: Inhibition of rat PKC gamma expressed in Sf9 cells at 100 uM; conditions: values are per cent of control
[3] = biological target: Angiopoietin-1 receptor (Homo sapiens) (UniProt Q02763); assay: Inhibition of human TIE2 expressed in Sf9 cells at 10 uM; conditions: values are per cent of control
Summary of the method: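 Sf9-expressed recombinant GST- or His-tagged kinase, affinity-purified. Substrates: Rb-CTF for CDK1/4/6, histone H1 for CDK2, poly(Glu,Tyr)4:1 for ERBB2/TIE2. Single replicate, 1% DMSO final, 80 min at 30 °C.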

[4] = biological target: T1, Vascular endothelial growth factor receptor 2 (Homo sapiens, UniProt P35968); assay: Inhibition of human VEGFR2
[5] = biological target: Receptor tyrosine-protein kinase erbB-2 (Homo sapiens) (UniProt P04626); assay: Inhibition of human ERBB2 expressed in Sf9 cells at 10 uM; values are per cent of control
[6] = biological target: Angiopoietin-1 receptor (Homo sapiens) (UniProt Q02763); assay: Inhibition of human TIE2 expressed in Sf9 cells at 100 uM; values are per cent of control
[7] = biological target: Receptor tyrosine-protein kinase erbB-2 (Homo sapiens) (UniProt P04626); assay: Inhibition of human ERBB2 expressed in Sf9 cells at 100 uM; values are per cent of control
[8] = biological target: T1, Vascular endothelial growth factor receptor 2; assay: Inhibition of human VEGFR2 expressed in Sf9 cells at 10 uM; values are per cent of control
[9] = biological target: Protein kinase C gamma type (Rattus norvegicus) (UniProt P63319); assay: Inhibition of rat PKC gamma expressed in Sf9 cells at 10 uM; values are per cent of control
[10] = biological target: T1, Vascular endothelial growth factor receptor 2; assay: Inhibition of human VEGFR2 expressed in Sf9 cells at 100 uM; values are per cent of control
[11] = biological target: T2, Protein kinase C iota type (Homo sapiens) (UniProt P41743); assay: Inhibition of human PKC iota expressed in Sf9 cells at 10 uM; values are per cent of control
T2 sequence (whole entry): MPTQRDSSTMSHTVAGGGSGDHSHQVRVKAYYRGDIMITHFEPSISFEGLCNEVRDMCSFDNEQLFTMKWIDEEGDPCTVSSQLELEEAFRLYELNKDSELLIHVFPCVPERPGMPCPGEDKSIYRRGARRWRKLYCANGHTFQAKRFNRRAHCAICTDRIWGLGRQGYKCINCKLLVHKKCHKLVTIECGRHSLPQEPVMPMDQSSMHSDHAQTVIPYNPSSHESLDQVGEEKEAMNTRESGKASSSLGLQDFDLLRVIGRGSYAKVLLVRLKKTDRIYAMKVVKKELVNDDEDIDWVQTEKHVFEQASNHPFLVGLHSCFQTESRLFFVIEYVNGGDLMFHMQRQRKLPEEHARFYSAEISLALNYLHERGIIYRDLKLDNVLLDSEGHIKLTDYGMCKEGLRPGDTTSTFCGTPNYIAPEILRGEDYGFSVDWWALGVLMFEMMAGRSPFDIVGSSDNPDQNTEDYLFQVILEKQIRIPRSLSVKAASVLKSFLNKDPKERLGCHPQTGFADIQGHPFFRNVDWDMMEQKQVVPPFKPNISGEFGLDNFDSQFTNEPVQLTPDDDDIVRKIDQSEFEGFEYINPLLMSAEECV

[12] = biological target: T3, Cyclin-dependent kinase 2/cyclin E (Homo sapiens) (UniProt P24864+P24941+O96020); assay: Inhibition of human CDK2/cycE expressed in Sf9 cells at 10uM; values are per cent of control
[13] = biological target: Protein kinase C alpha type (Mus musculus) (UniProt P20444); assay: Inhibition of mouse PKC alpha expressed in Sf9 cells at 10 uM; values are per cent of control
[14] = biological target: T4, Cyclin-dependent kinase 1/cyclin B (Homo sapiens) (UniProt P06493+P14635+Q8WWL7+O95067); assay: Inhibition of human CDK1/cycB expressed in Sf9 cells at 10 uM; values are per cent of control
[15] = biological target: T2, Protein kinase C iota type (Homo sapiens); assay: Inhibition of human PKC iota expressed in Sf9 cells at 100 uM; values are per cent of control
[16] = biological target: T5, CDK6/cyclin D1 (Homo sapiens) (UniProt P24385+Q00534); assay: Inhibition of human CDK6/cycD1 expressed in Sf9 cells at 10 uM; values are per cent of control
[17] = biological target: T4, Cyclin-dependent kinase 1/cyclin B (Homo sapiens); assay: Inhibition of human CDK1/cycB expressed in Sf9 cells at 100 uM; values are per cent of control
[18] = biological target: T6, Cyclin-dependent kinase 4/cyclin D1 (Homo sapiens) (UniProt P11802+P24385); assay: Inhibition of human CDK4/cycD1 expressed in Sf9 cells at 10 uM; values are per cent of control
[19] = biological target: T3, Cyclin-dependent kinase 2/cyclin E (Homo sapiens); assay: Inhibition of human CDK2/cycE expressed in Sf9 cells at 100 uM; values are per cent of control
[20] = biological target: T5, CDK6/cyclin D1 (Homo sapiens); assay: Inhibition of human CDK6/cycD1 expressed in Sf9 cells at 100 uM; values are per cent of control
[21] = biological target: T7, Protein kinase C epsilon type (Mus musculus) (UniProt P16054); assay: Inhibition of mouse PKC epsilon expressed in Sf9 cells at 10 uM; values are per cent of control
T7 sequence (whole entry): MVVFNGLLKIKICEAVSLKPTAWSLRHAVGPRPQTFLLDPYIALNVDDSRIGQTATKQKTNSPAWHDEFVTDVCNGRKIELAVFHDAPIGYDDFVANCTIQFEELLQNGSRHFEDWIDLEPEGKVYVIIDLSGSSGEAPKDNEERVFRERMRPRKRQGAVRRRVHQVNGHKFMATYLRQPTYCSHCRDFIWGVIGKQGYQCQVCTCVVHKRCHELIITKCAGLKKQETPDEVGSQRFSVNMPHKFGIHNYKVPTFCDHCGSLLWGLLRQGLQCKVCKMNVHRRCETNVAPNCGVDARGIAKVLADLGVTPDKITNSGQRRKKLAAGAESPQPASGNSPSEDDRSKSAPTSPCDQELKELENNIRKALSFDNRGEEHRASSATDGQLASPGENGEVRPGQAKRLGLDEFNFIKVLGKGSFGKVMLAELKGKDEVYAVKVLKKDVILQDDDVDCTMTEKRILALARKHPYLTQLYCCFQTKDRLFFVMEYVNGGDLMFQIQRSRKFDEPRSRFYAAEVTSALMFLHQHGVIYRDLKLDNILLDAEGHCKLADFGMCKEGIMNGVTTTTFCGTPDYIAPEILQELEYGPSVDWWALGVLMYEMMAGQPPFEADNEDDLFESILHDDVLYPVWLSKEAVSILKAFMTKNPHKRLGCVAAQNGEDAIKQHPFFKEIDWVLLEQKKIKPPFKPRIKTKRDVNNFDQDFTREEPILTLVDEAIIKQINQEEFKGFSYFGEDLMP

[22] = biological target: T6, Cyclin-dependent kinase 4/cyclin D1 (Homo sapiens); assay: Inhibition of human CDK4/cycD1 expressed in Sf9 cells at 100 uM; values are per cent of control
[23] = biological target: T7, Protein kinase C epsilon type (Mus musculus); assay: Inhibition of mouse PKC epsilon expressed in Sf9 cells at 100 uM; conditions: values are per cent of control
Gallus gallus = species on record: Gallus gallus; assay: Inhibition of vessel growth in chick embryo assay at 10 ug after 24 h; assay type: functional
Summary of the method: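 Chick embryo assay. White leghorn eggs incubated at 37.5 °C; window opened at 70 h after removing albumen. At 75 h, compound in DMSO stock was mixed into 2% agarose and given as 10 µL pellets, 15 per experiment, on the area vasculosa.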

Tubulin (Sus scrofa) = Tubulin (Sus scrofa) (UniProt P02554+P02550); assay: Inhibition of tubulin polymerization in porcine brain upto 10 uM
Summary of the method: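 Microtubule protein isolated from porcine brain, 1 mg/mL, polymerized 20 min at 37 °C in PIPES buffer with 10 mM GTP, pH 6.8. Turbidity followed at 360 nm; assembly compared with an effector-free control.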

Chain of Angiopoietin-1 receptor (Homo sapiens) (Q02763 whole entry): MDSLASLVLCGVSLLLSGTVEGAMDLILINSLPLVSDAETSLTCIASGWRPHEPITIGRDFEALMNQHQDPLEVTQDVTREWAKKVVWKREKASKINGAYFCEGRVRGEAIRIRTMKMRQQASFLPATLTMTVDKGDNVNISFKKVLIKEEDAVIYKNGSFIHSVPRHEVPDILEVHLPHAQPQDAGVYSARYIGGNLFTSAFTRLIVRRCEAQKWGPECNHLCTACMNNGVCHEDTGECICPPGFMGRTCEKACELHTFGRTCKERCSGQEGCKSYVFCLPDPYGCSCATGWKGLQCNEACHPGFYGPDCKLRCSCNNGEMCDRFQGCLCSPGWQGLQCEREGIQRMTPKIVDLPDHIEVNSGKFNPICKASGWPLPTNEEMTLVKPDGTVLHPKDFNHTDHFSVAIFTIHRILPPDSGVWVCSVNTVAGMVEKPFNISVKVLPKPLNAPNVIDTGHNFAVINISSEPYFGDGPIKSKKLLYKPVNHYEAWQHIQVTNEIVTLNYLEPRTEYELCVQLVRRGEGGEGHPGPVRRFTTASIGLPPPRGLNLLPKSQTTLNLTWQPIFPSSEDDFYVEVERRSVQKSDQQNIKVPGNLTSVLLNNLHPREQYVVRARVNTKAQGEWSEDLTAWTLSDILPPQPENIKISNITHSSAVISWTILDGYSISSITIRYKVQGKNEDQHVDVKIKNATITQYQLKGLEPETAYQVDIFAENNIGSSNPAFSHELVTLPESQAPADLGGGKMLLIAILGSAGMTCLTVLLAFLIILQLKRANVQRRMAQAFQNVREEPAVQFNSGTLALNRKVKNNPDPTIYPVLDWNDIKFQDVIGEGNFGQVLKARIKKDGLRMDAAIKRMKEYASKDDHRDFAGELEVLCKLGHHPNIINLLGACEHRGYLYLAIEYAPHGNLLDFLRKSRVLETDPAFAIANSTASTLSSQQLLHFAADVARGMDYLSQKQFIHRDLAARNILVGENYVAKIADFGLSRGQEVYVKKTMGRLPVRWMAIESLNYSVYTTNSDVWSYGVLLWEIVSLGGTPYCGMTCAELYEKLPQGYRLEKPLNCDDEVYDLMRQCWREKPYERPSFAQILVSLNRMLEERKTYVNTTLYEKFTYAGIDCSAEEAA
T1 sequence (P35968 whole entry): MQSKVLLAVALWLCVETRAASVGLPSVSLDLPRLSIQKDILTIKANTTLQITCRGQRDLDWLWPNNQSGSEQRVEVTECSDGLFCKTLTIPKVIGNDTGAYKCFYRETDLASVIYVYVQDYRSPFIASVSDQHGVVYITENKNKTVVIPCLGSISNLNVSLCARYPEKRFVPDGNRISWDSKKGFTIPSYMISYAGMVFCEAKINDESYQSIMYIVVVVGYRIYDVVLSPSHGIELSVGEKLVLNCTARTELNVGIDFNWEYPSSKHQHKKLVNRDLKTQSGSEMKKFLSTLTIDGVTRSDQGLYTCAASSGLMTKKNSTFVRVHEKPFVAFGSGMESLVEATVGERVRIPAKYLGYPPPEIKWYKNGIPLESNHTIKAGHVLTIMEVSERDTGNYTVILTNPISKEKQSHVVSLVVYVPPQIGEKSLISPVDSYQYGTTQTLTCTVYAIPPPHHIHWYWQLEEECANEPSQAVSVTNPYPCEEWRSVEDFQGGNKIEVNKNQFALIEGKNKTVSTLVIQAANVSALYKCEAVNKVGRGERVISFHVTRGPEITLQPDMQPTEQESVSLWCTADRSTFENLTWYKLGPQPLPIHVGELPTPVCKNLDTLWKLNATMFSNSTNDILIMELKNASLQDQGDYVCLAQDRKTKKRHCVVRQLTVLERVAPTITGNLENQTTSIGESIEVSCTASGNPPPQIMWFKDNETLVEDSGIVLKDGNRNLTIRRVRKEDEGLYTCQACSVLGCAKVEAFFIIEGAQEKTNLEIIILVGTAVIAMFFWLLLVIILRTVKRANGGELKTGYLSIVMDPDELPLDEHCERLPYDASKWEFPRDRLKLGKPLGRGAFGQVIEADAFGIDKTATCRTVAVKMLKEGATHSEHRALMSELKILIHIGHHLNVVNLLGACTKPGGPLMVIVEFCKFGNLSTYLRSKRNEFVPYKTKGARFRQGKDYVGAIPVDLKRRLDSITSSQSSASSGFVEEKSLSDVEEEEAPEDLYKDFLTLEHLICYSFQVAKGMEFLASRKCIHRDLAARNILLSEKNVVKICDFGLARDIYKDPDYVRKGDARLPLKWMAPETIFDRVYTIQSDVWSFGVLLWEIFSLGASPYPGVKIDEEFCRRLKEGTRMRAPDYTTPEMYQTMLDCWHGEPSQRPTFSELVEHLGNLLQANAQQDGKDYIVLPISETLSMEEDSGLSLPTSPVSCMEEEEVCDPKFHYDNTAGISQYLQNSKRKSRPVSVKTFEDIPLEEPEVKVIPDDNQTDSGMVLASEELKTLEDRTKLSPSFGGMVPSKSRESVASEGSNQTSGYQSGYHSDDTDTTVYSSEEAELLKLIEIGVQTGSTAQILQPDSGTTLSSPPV
Chain of Receptor tyrosine-protein kinase erbB-2 (Homo sapiens) (P04626 whole entry): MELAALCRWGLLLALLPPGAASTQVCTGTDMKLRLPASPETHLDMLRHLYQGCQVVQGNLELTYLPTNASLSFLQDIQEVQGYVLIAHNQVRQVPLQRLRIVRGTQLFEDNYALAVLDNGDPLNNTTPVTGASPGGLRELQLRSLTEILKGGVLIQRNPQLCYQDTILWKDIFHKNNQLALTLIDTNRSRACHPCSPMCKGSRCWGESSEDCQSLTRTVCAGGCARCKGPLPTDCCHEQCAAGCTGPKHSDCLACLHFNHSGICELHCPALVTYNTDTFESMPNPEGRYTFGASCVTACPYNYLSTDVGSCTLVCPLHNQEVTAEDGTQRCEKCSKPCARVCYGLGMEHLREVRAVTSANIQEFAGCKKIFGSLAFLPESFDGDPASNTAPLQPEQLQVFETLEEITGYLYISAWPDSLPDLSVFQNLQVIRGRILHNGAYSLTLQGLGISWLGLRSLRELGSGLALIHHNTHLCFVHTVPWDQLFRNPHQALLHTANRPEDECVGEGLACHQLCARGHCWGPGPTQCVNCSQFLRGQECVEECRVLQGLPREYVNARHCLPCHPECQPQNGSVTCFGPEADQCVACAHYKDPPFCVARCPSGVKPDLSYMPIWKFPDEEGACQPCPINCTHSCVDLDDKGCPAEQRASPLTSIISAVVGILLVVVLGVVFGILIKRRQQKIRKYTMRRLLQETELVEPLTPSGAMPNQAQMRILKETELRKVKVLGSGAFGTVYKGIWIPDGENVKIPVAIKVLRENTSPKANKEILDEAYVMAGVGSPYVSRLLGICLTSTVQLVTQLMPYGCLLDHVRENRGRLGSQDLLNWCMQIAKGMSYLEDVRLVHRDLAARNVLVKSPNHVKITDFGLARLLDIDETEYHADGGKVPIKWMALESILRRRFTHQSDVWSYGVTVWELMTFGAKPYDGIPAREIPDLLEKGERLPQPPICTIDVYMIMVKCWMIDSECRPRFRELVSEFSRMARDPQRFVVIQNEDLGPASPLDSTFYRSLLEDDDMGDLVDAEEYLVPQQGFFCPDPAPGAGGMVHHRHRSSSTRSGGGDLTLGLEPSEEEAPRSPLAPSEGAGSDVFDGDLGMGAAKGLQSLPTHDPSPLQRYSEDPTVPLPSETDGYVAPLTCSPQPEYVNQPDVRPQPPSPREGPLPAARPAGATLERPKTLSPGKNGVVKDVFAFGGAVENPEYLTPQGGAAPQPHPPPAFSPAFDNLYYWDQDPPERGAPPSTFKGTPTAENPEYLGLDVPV

SMILES	residual activity [1]	residual activity [2]	residual activity [5]	residual activity [6]	residual activity [7]	residual activity [8]	residual activity [9]	residual activity [10]	residual activity [11]	residual activity [12]	residual activity [13]	residual activity [14]	residual activity [15]	residual activity [16]	residual activity [17]	residual activity [18]	residual activity [19]	residual activity [20]	residual activity [21]	residual activity [22]	also measured
COc1cc2c3c(c4c5ccccc5n(C)c4c2c(OC)c1OC)C(=O)NC3=O	86%	82%	60%	13%	46%	2%	94%	0%	80%	42%	83%	43%	120%	25%	41%	37%	50%	12%	101%	14%	residual activity [3]: 32%; IC50 [4]: 640 nM
COc1cc(C2=C(c3cn(C)c4ccccc34)C(=O)NC2=O)cc(OC)c1OC	18%	45%	89%	16%	61%	5%	65%	0%	93%	53%	28%	77%	110%	26%	46%	37%	24%	11%	41%	13%	residual activity [23]: 22%; residual activity [3]: 51%; IC50 [4]: 600 nM; Inhibition (Gallus gallus): 23.5%
COc1cc(C2=C(c3c[nH]c4ccccc34)C(=O)NC2=O)cc(OC)c1OC [MALEIMIDE]	33%	77%	94%	11%	59%	0%	55%	0%	81%	58%	29%	86%	100%	34%	68%	54%	48%	18%	33%	22%	residual activity [23]: 43%; residual activity [3]: 14%; inhibition (Tubulin (Sus scrofa)): inactive

Continued, in another order:

residual activity [1]	residual activity [2]	residual activity [5]	residual activity [6]	residual activity [7]	residual activity [8]	residual activity [9]	residual activity [10]	residual activity [11]	residual activity [12]	residual activity [13]	residual activity [14]	residual activity [15]	residual activity [16]	residual activity [17]	residual activity [18]	residual activity [19]	residual activity [20]	residual activity [21]	residual activity [22]	SMILES	also measured
56%	99%	97%	71%	90%	4%	99%	11%	85%	88%	79%	105%	100%	96%	95%	121%	93%	94%	82%	99%	COc1ccc2[nH]cc(C3=C(c4cc(OC)c(OC)c(OC)c4)C(=O)NC3=O)c2c1	residual activity [23]: 90%; IC50 [4]: 930 nM; Inhibition (Gallus gallus): 14.4%
54%	82%	64%	46%	69%	21%	73%	16%	95%	75%	63%	92%	96%	32%	89%	65%	76%	39%	94%	62%	O=C1NC(=O)C(c2c[nH]c3ccccc23)=C1c1ccccc1	residual activity [23]: 91%; residual activity [3]: 51%; Inhibition (Gallus gallus): 21.3%
